Laboratory results taken from ChEMBL document CHEMBL2311435, “Development of 18F-labeled picolinamide probes for PET imaging of malignant melanoma” (J Med Chem, 2013).

Key:
Mus musculus [1] = test: Biodistribution in tumor of C57BL/6 mouse xenografted with mouse B16F10 cells at 3.7 MBq, iv after 2 hrs by gamma-scintillation counting analysis; assay type: ADME, organism-based, Neoplasm, B16-F10; conditions: in vivo
In short: (§1)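 1.0 × 10^6 B16F10 cells in PBS injected subcutaneously into the right shoulder of C57BL/6 mice, grown to 0.5 cm (~10 day). Tail-vein injection of about 3.7 MBq (100 μCi) 18F probe in PBS (0.1 M, pH 7.4). Killed at 1.0 or 2.0 h p.i. (n = 4 per group). Tissues excised, weighed and gamma-counted; uptake expressed as %ID/g, mean ± SD.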

Pancreas [2] = test: Biodistribution in pancreas of C57BL/6 mouse xenografted with mouse B16F10 cells at 3.7 MBq, iv after 1 hr by gamma-scintillation counting analysis; assay type: ADME, organism-based, B16-F10; conditions: in vivo; in short: as §1
Pancreas [3] = test: Biodistribution in pancreas of C57BL/6 mouse xenografted with mouse B16F10 cells at 3.7 MBq, iv after 2 hrs by gamma-scintillation counting analysis; assay type: ADME, organism-based, B16-F10; conditions: in vivo; in short: as §1
Muscle tissue [4] = test: Biodistribution in muscle of C57BL/6 mouse xenografted with mouse B16F10 cells at 3.7 MBq, iv after 1 hr by gamma-scintillation counting analysis; assay type: ADME, organism-based, B16-F10; conditions: in vivo; in short: as §1
Blood [5] = test: Biodistribution in blood of C57BL/6 mouse xenografted with mouse B16F10 cells at 3.7 MBq, iv after 1 hr by gamma-scintillation counting analysis; assay type: ADME, organism-based, B16-F10; conditions: in vivo; in short: as §1
Heart [6] = test: Biodistribution in heart of C57BL/6 mouse xenografted with mouse B16F10 cells at 3.7 MBq, iv after 2 hrs by gamma-scintillation counting analysis; assay type: ADME, organism-based, B16-F10; conditions: in vivo; in short: as §1
Spleen [7] = test: Biodistribution in spleen of C57BL/6 mouse xenografted with mouse B16F10 cells at 3.7 MBq, iv after 1 hr by gamma-scintillation counting analysis; assay type: ADME, organism-based, B16-F10; conditions: in vivo; in short: as §1
Nucleic Acid [8] = test: Ratio of drug uptake in tumor to lungs of C57BL/6 mouse xenografted with mouse B16F10 cells at 3.7 MBq, iv after 2 hrs by gamma-scintillation counting analysis; assay type: ADME, organism-based, B16-F10; conditions: in vivo
In short: (§2)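 Same subcutaneous B16F10 model and tail-vein dose of about 3.7 MBq (100 μCi), n = 4 per group. Dissection at 1 or 2 h p.i. Gamma-counter %ID/g of tumor divided by that of blood, lung, liver or muscle, given as mean ± SD.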

Zone of skin [9] = test: Biodistribution in skin of C57BL/6 mouse xenografted with mouse B16F10 cells at 3.7 MBq, iv after 1 hr by gamma-scintillation counting analysis; assay type: ADME, organism-based, B16-F10; conditions: in vivo; in short: as §1
Bone [10] = test: Biodistribution in bone of C57BL/6 mouse xenografted with mouse B16F10 cells at 3.7 MBq, iv after 1 hr by gamma-scintillation counting analysis; assay type: ADME, organism-based, Bone element, B16-F10; conditions: in vivo; in short: as §1
Liver [11] = test: Biodistribution in liver of C57BL/6 mouse xenografted with mouse B16F10 cells at 3.7 MBq, iv after 2 hrs by gamma-scintillation counting analysis; assay type: ADME, organism-based, B16-F10; conditions: in vivo; in short: as §1
Nucleic Acid [12] = test: Ratio of drug uptake in tumor to lungs of C57BL/6 mouse xenografted with mouse B16F10 cells at 3.7 MBq, iv after 1 hr by gamma-scintillation counting analysis; assay type: ADME, organism-based, B16-F10; conditions: in vivo; in short: as §2
Zone of skin [13] = test: Biodistribution in skin of C57BL/6 mouse xenografted with mouse B16F10 cells at 3.7 MBq, iv after 2 hrs by gamma-scintillation counting analysis; assay type: ADME, organism-based, B16-F10; conditions: in vivo; in short: as §1
Mus musculus [14] = test: Biodistribution in lungs of C57BL/6 mouse xenografted with mouse B16F10 cells at 3.7 MBq, iv after 1 hr by gamma-scintillation counting analysis; assay type: ADME, organism-based, Lung, B16-F10; conditions: in vivo; in short: as §1
Mus musculus [15] = test: Biodistribution in tumor of C57BL/6 mouse xenografted with mouse B16F10 cells at 3.7 MBq, iv after 1 hr by gamma-scintillation counting analysis; assay type: ADME, organism-based, Neoplasm, B16-F10; conditions: in vivo; in short: as §1
Nucleic Acid [16] = test: Ratio of drug uptake in tumor to muscle of C57BL/6 mouse xenografted with mouse B16F10 cells at 3.7 MBq, iv after 1 hr by gamma-scintillation counting analysis; assay type: ADME, organism-based, B16-F10; conditions: in vivo; in short: as §2
Kidney [17] = test: Biodistribution in kidney of C57BL/6 mouse xenografted with mouse B16F10 cells at 3.7 MBq, iv after 2 hrs by gamma-scintillation counting analysis; assay type: ADME, organism-based, B16-F10; conditions: in vivo; in short: as §1
[18] = Drug uptake in tumor of C57BL/6 mouse xenografted with mouse B16F10 cells at 3.7 MBq, iv after 1 hr by PET imaging analysis; assay type: ADME, organism-based, Neoplasm, B16-F10; conditions: in vivo
In short: (§3)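 Static small-animal PET at 0.5, 1 and 2 h after tail-vein injection of ~3.7 MBq (100 μCi) into B16F10-bearing C57BL/6 mice (n = 4 per probe). Isoflurane anesthesia, 5% induction and 2% maintenance in O2. Decay-corrected images. ROI-derived %ID/g assumes 1 g/ml density, without attenuation correction. Mean ± SD.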

Mus musculus [19] = test: Biodistribution in eye of C57BL/6 mouse xenografted with mouse B16F10 cells at 3.7 MBq, iv after 1 hr by gamma-scintillation counting analysis; assay type: ADME, organism-based, B16-F10; conditions: in vivo; in short: as §1
Brain [20] = test: Biodistribution in brain of C57BL/6 mouse xenografted with mouse B16F10 cells at 3.7 MBq, iv after 2 hrs by gamma-scintillation counting analysis; assay type: ADME, organism-based, B16-F10; conditions: in vivo; in short: as §1
Nucleic Acid [21] = test: Ratio of drug uptake in tumor to liver of C57BL/6 mouse xenografted with mouse B16F10 cells at 3.7 MBq, iv after 2 hrs by gamma-scintillation counting analysis; assay type: ADME, organism-based, B16-F10; conditions: in vivo; in short: as §2
Heart [22] = test: Biodistribution in heart of C57BL/6 mouse xenografted with mouse B16F10 cells at 3.7 MBq, iv after 1 hr by gamma-scintillation counting analysis; assay type: ADME, organism-based, B16-F10; conditions: in vivo; in short: as §1
Mus musculus [23] = test: Biodistribution in eye of C57BL/6 mouse xenografted with mouse B16F10 cells at 3.7 MBq, iv after 2 hrs by gamma-scintillation counting analysis; assay type: ADME, organism-based, B16-F10; conditions: in vivo; in short: as §1
Spleen [24] = test: Biodistribution in spleen of C57BL/6 mouse xenografted with mouse B16F10 cells at 3.7 MBq, iv after 2 hrs by gamma-scintillation counting analysis; assay type: ADME, organism-based, B16-F10; conditions: in vivo; in short: as §1
Nucleic Acid [25] = test: Ratio of drug uptake in tumor to blood of C57BL/6 mouse xenografted with mouse B16F10 cells at 3.7 MBq, iv after 1 hr by gamma-scintillation counting analysis; assay type: ADME, organism-based, B16-F10; conditions: tumour; in short: as §2
Intestine [26] = test: Biodistribution in intestine of C57BL/6 mouse xenografted with mouse B16F10 cells at 3.7 MBq, iv after 1 hr by gamma-scintillation counting analysis; assay type: ADME, organism-based, B16-F10; conditions: in vivo; in short: as §1
Nucleic Acid [27] = test: Ratio of drug uptake in tumor to liver of C57BL/6 mouse xenografted with mouse B16F10 cells at 3.7 MBq, iv after 1 hr by gamma-scintillation counting analysis; assay type: ADME, organism-based, B16-F10; conditions: in vivo; in short: as §2
Liver [28] = test: Biodistribution in liver of C57BL/6 mouse xenografted with mouse B16F10 cells at 3.7 MBq, iv after 1 hr by gamma-scintillation counting analysis; assay type: ADME, organism-based, B16-F10; conditions: in vivo; in short: as §1
Bone [29] = test: Biodistribution in bone of C57BL/6 mouse xenografted with mouse B16F10 cells at 3.7 MBq, iv after 2 hrs by gamma-scintillation counting analysis; assay type: ADME, organism-based, Bone element, B16-F10; conditions: in vivo; in short: as §1
Stomach [30] = test: Biodistribution in stomach of C57BL/6 mouse xenografted with mouse B16F10 cells at 3.7 MBq, iv after 2 hrs by gamma-scintillation counting analysis; assay type: ADME, organism-based, B16-F10; conditions: in vivo; in short: as §1
Nucleic Acid [31] = test: Ratio of drug uptake in tumor to blood of C57BL/6 mouse xenografted with mouse B16F10 cells at 3.7 MBq, iv after 2 hrs by gamma-scintillation counting analysis; assay type: ADME, organism-based, B16-F10; conditions: tumour; in short: as §2
Mus musculus [32] = test: Biodistribution in lungs of C57BL/6 mouse xenografted with mouse B16F10 cells at 3.7 MBq, iv after 2 hrs by gamma-scintillation counting analysis; assay type: ADME, organism-based, Lung, B16-F10; conditions: in vivo; in short: as §1
Brain [33] = test: Biodistribution in brain of C57BL/6 mouse xenografted with mouse B16F10 cells at 3.7 MBq, iv after 1 hr by gamma-scintillation counting analysis; assay type: ADME, organism-based, B16-F10; conditions: in vivo; in short: as §1
Kidney [34] = test: Biodistribution in kidney of C57BL/6 mouse xenografted with mouse B16F10 cells at 3.7 MBq, iv after 1 hr by gamma-scintillation counting analysis; assay type: ADME, organism-based, B16-F10; conditions: in vivo; in short: as §1
[35] = Drug uptake in tumor of C57BL/6 mouse xenografted with mouse B16F10 cells at 3.7 MBq, iv after 2 hrs by PET imaging analysis; assay type: ADME, organism-based, Neoplasm, B16-F10; conditions: in vivo; in short: as §3
Stomach [36] = test: Biodistribution in stomach of C57BL/6 mouse xenografted with mouse B16F10 cells at 3.7 MBq, iv after 1 hr by gamma-scintillation counting analysis; assay type: ADME, organism-based, B16-F10; conditions: in vivo; in short: as §1
Blood [37] = test: Biodistribution in blood of C57BL/6 mouse xenografted with mouse B16F10 cells at 3.7 MBq, iv after 2 hrs by gamma-scintillation counting analysis; assay type: ADME, organism-based, B16-F10; conditions: in vivo; in short: as §1
Nucleic Acid [38] = test: Ratio of drug uptake in tumor to muscle of C57BL/6 mouse xenografted with mouse B16F10 cells at 3.7 MBq, iv after 2 hrs by gamma-scintillation counting analysis; assay type: ADME, organism-based, B16-F10; conditions: in vivo; in short: as §2
Muscle tissue [39] = test: Biodistribution in muscle of C57BL/6 mouse xenografted with mouse B16F10 cells at 3.7 MBq, iv after 2 hrs by gamma-scintillation counting analysis; assay type: ADME, organism-based, B16-F10; conditions: in vivo; in short: as §1
[40] = Drug uptake in tumor of C57BL/6 mouse xenografted with mouse B16F10 cells at 3.7 MBq, iv after 0.5 hrs by PET imaging analysis; assay type: ADME, organism-based, Neoplasm, B16-F10; conditions: in vivo; in short: as §3
Intestine [41] = test: Biodistribution in intestine of C57BL/6 mouse xenografted with mouse B16F10 cells at 3.7 MBq, iv after 2 hrs by gamma-scintillation counting analysis; assay type: ADME, organism-based, B16-F10; conditions: in vivo; in short: as §1

CCN(CC)CCNC(=O)c1ccc([18F])cc1
Drug uptake (Mus musculus [1]): 5.94 % ID/g

CCN(CC)CCNC(=O)c1ccc([18F])nc1
Drug uptake (Pancreas [2]): 3.58 % ID/g
Drug uptake (Pancreas [3]): 0.71 % ID/g
Drug uptake (Muscle tissue [4]): 1.11 % ID/g
Drug uptake (Blood [5]): 0.46 % ID/g
Drug uptake (Heart [6]): 0.4 % ID/g
Drug uptake (Spleen [7]): 2.88 % ID/g
Ratio (Nucleic Acid [8]): 10.49
Drug uptake (Zone of skin [9]): 2.37 % ID/g
Drug uptake (Bone [10]): 3.48 % ID/g
Drug uptake (Liver [11]): 1.07 % ID/g
Ratio (Nucleic Acid [12]): 6.23
Drug uptake (Mus musculus [1]): 9.29 % ID/g
Drug uptake (Zone of skin [13]): 0.71 % ID/g
Drug uptake (Mus musculus [14]): 1.52 % ID/g
Drug uptake (Mus musculus [15]): 9.54 % ID/g
Ratio (Nucleic Acid [16]): 11.24
Drug uptake (Kidney [17]): 1.2 % ID/g
Drug uptake [18]: 7.94 % ID/g
Drug uptake (Mus musculus [19]): 34 % ID/g
Drug uptake (Brain [20]): 0.41 % ID/g
Ratio (Nucleic Acid [21]): 7.26
Drug uptake (Heart [22]): 1.54 % ID/g
Drug uptake (Mus musculus [23]): 32.23 % ID/g
Drug uptake (Spleen [24]): 0.56 % ID/g
Ratio (Nucleic Acid [25]): 20.44
Drug uptake (Intestine [26]): 3.46 % ID/g
Ratio (Nucleic Acid [27]): 2.24
Drug uptake (Liver [28]): 4.47 % ID/g
Drug uptake (Bone [29]): 2.12 % ID/g
Drug uptake (Stomach [30]): 2.27 % ID/g
Ratio (Nucleic Acid [31]): 39.2
Drug uptake (Mus musculus [32]): 0.92 % ID/g
Drug uptake (Brain [33]): 1.56 % ID/g
Drug uptake (Kidney [34]): 5.63 % ID/g
Drug uptake [35]: 8.47 % ID/g
Drug uptake (Stomach [36]): 5.03 % ID/g
Drug uptake (Blood [37]): 0.2 % ID/g
Ratio (Nucleic Acid [38]): 15.22
Drug uptake (Muscle tissue [39]): 0.52 % ID/g
Drug uptake [40]: 7.54 % ID/g
Drug uptake (Intestine [41]): 0.89 % ID/g
